MDM2 E3 inh = inhibitors of human Mdm2 E3 ubiquitin ligase; actives 0.11% (n = 210,000); Q00987; cell-based MDM2 ubiquitination luciferase reporter, 2 h; 0 = plate control, 100 = twice control, blank-subtracted; signal enhancement, % at 5 µM;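 active = signal enhancement of 30% or more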;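 note: luminescence tracks abundance of the self-degrading MDM2-luciferase fusion protein; higher signal means inhibition of MDM2 E3 ligase activity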
Target sequence (Q00987 whole entry, looked up, the tested form may be a part): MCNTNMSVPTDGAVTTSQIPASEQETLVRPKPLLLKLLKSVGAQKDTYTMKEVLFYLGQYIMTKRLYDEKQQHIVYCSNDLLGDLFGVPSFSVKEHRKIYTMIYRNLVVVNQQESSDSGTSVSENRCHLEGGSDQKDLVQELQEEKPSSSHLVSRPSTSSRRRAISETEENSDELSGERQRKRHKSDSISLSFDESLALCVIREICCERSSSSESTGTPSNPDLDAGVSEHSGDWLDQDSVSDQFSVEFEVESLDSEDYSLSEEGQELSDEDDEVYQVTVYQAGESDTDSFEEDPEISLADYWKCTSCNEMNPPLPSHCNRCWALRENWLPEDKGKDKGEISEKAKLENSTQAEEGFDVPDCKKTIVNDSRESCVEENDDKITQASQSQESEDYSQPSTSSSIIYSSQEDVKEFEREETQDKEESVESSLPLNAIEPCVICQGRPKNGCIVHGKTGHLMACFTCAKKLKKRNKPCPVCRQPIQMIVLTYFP
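Timing – 2 h compound exposure at 37 °C · Assay system – mammalian cells stably expressing self-ubiquitinating, self-degrading MDM2 E3–luciferase fusion · Amount – 2000 cells seeded into each well · Measure – % luminescence enhancement versus blank-corrected plate control mean · Measured by – SteadyLite luminescence, 15 min reagent step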
S1P3 antag-1 = blocks the human S1P3 receptor | inhibition, % at 4.98 µM | AID 485 | CHO S1P3 NFAT-BLA reporter, FRET fluorescence, antagonist mode | actives 0.27% (n = 170,000);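 active = inhibition above the plate cutoff, the mean inhibition of test wells on that plate plus 3 SD, cut at about 28% in these data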;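 note: cells challenged with S1P at its EC80 of 0.8 µM; blue over green emission ratio from cleaved BLA substrate after 4 h stimulation; 0% = S1P-stimulated wells and 100% = unstimulated DMSO-only wells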
Hsp70 activator = Hsp70 transcriptional activation, primary screen; activation, % at 10 µM; HeLa Hsp70 promoter luciferase reporter, luminescence; scaled: vehicle 0, proteasome-inhibitor control 100%; AID 1203; actives 0.04% (n = 200,000);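 active = activation above the mean across all tested compounds plus 3 SD, cutoff set per campaign, cut at about 5.5% in these data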;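 note: 100% = MG132 at 30 µM as the positive control and 0% = DMSO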
Dynein cargo inh = blocks dynein driven cargo transport along microtubules. 3617.4 mouse cells, GR-EGFP nuclear translocation imaging; test concentration mostly 20 µM; stimulated with dexamethasone, 1 µM; hits give low values. z-score, hits read low. actives 0.47% (n = 220,000). AID 1381;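 active = plate z-score of nuclear minus cytoplasmic receptor signal below a set negative limit, without overly bright fluorescence or cell loss, cut at about -3.5 in these data, passing the limit was not always enough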;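 note: z-score of nuclear minus cytoplasmic ring GR-EGFP intensity difference per well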
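Buffer or medium: tet-free medium with charcoal-stripped serum / Also added: dexamethasone agonist, 1.0 µM final, for 30 min / Timing: induction 48 h, compound 1 h, agonist 30 min / Measured by: high-content fluorescence imaging after fixation / Read-out: nuclear-to-cytoplasmic GR-EGFP distribution per well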
S1P4 antagonist = blocks the human S1P4 receptor; O95977; S1P4-expressing cells, antagonist mode, reporter read-out; inhibition, % at 4.98 µM; actives 0.26% (n = 220,000); AID 1510; in the data active = inhibition above about 29%;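 note: 0% = wells stimulated with agonist and 100% = vehicle wells without agonist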
S1P4 ag = human S1P4 receptor agonism; O95977; S1P4-expressing cell line, agonist reporter assay; activation, % at 4.98 µM; actives 0.35% (n = 220,000); in the data active = activation above about 11%;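 note: 0% = DMSO vehicle and 100% = reference agonist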
S1P3 antag-2 = human S1P3 receptor antagonism, confirmation; AID 1429; CHO S1P3 NFAT-BLA reporter, FRET, antagonist mode; inhibition, % at 4.98 µM; shares compounds with S1P3 antag-1; actives 30% (n = 240);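 active = inhibition above the hit threshold that was computed for the earlier primary screen, cut at about 30% in these data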;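 note: 0% = S1P-stimulated wells and 100% = unstimulated DMSO-only wells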
Active calls of the source: *; . = no result shown. Compounds with a hit are over-represented: about 1.3% of the library has one in this group of screens.

SMILES	MDM2 E3 inh	S1P3 antag-1	Hsp70 activator	Dynein cargo inh	S1P4 antagonist	S1P4 ag	S1P3 antag-2
COc1ccc2c(C#N)c3ccccn3c2c1	-25.3	14.2	-0.3	-0.354	14.8	6.8	.
C/C=C/C(=O)OCC(=O)Nc1ccc(C)c(S(=O)(=O)N(C)C)c1	-9.9	14.1	0.1	-0.45	-18.5	1.1	.
Cc1ccccc1C(=O)N1CCN(c2ccc(NC(=O)c3ccc4c(c3)OCO4)cc2)CC1	-7.8	29.7*	-0.1	-0.669	-4.3	0.6	36.0*
Cc1ccc(S(=O)(=O)N2CCN(C(=O)CC(C)C)CC2)cc1	31.8*	6.0	-0.2	1.14	-7.9	0.1	.
CCNC(=S)Nc1cccc(F)c1C	-3.7	-23.8	0.2	1.38	-8.6	0.0	.
CC(C(=O)NC(C)(C)C)N(Cc1cccs1)C(=O)CCN1CCc2ccccc21 (stereo not given)	-6.2	3.1	-0.3	-0.717	-8.5	-0.3	.
Cc1nn(-c2nnc(NCc3ccccc3)nn2)c(C)c1Br	33.9*	14.1	-0.4	-0.725	-9.2	0.1	.
Cc1[nH]c2ccccc2c1C(=O)C(=O)NCC1CCCO1 (stereo not given)	-21.9	53.5*	-0.4	0.258	6.2	0.7	-11.8
COc1cccc(OC)c1C(=O)Nc1nc2cc3c(cc2s1)OCO3	-15.3	32.5*	.	1.71	-1.9	-0.6	-2.5
CCCC(=O)Nc1ccc(Nc2ccccc2)cc1	-11.3	101.2*	-0.1	1.83	-3.2	0.6	-7.0
CC1=NN(c2cccc(C(=O)O)c2)C(=O)/C1=C\C=C\c1ccco1	36.5*	.	-0.1	-4.61*	6.0	1.6	.
O=C(c1ccccc1)c1ccc2c(c1)OCCOCCOCCOCCO2	-4.5	28.9*	.	0.201	3.2	1.4	-14.5
COc1ccccc1C1CCN(C(=O)c2ccco2)CC1	-19.5	-4.6	.	-1.46	8.9	-0.5	.
Cc1nn(-c2ccccc2)c(Cl)c1/C=N/NC(=O)c1ccc(CNc2ccccc2)o1	-17.2	28.2*	-0.4	-0.432	-7.8	-3.1	18.6
Cc1ccc2nc(C)c3c(c2c1)COC3	-4.2	29.8*	-0.1	3.36	2.7	1.3	-3.1
CCn1c(CNC(=O)Cc2ccc(OC)cc2)nnc1SCC(=O)Nc1nccs1	-6.1	60.5*	-0.4	-0.429	-24.2	1.5	.
CNC(=S)NNC(=O)c1cc(C(C)(C)C)nn1Cc1ccc(F)cc1	-6.3	-9.8	.	-0.204	2.8	-0.6	.
CC(=C/C(=O)O)/C=C/c1ccc([N+](=O)[O-])cc1	-4.4	-5.5	-0.3	0.301	2.1	-0.2	.
Cc1c(N(C(=O)c2ccccn2)C2(C(=O)NC3CCCCC3)CCCCC2)c(=O)n(-c2ccccc2)n1C	-6.2	-7.5	-0.1	1.28	-27.7	-0.7	.
CN(C(=O)CC1C(=O)NCCN1CC(c1ccccc1)c1ccccc1)C(C1CC1)C1CC1 (stereo not given)	-7.3	28.9*	.	-0.0585	7.2	-1.2	2.7
CCCS(=O)(=O)N1CCN(C(=O)c2cc(OC)cc(OC)c2)CC1	-14.0	94.6*	-0.2	1.17	5.4	-1.3	.
CC(C)N=c1c([N+](=O)[O-])nn(C)n1O	-6.9	-17.8	-0.2	0.178	-7.5	-0.5	.
O=C(Nc1ccc(N2CCN(C(=O)c3ccco3)CC2)cc1)c1ccc2c(c1)OCO2	-7.9	30.4	-0.1	-0.301	-25.5	-1.0	.
O=C(CSc1nc(C2CCCCC2)n(-c2ccccc2)n1)NCC(F)(F)F	.	51.2*	-0.2	0.483	-11.3	-1.4	-5.1
C/C(CC(=O)Nc1ccccn1)=N\NC(=O)c1cccc(C)c1	-4.3	-23.4	0.2	-0.225	-1.9	2.5	.
CN(C(=O)c1ccc(C#N)cc1)c1nnc(-c2cnccn2)s1	.	-2.4	.	-0.131	-12.0	1.2	.
O=C(CCc1nnc(-c2ccsc2)o1)N1CCc2c(Cl)cccc2C1	-6.2	-41.9	0.1	-0.358	-6.6	2.1	.
CC(C)(C)CN1CCNC(=O)C1CC(=O)NCCN1CCCc2ccccc21 (stereo not given)	11.8	-14.0	-0.3	-1.06	-7.4	1.6	.

From PubChem BioAssay
